The source made the active and inactive calls. The rule behind the calls is not given here.

Usually inhibition stands for the drop in the measured response relative to a control, in per cent. By IC50 is commonly meant the concentration that inhibits the measured activity by half.

Experiment [1] concerns the target Phosphatidylinositol 4,5-bisphosphate 3-kinase catalytic subunit alpha isoform (Homo sapiens, UniProt P42336). As to the kind of experiment: Inhibition of human recombinant PI3K-alpha assessed as formation of PI3P from PI by cell free kinase assay. An outline of the steps: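 Cell-free kinase assay with recombinant PI3Kα (p110α). The read-out was PI3P formed from the substrate phosphatidylinositol. An IC50 was derived.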

Experiment [2] deals with H460. As to the kind of experiment: Inhibition of PI3K in human H460 cells assessed as Akt phosphorylation at Ser 473 at 10 uM. The experiment is classed as cell-based. Summed up: (§1)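 Human NSCLC H-460 cells; PI3K activity read as Akt phosphorylation at Ser 473 and mTOR activity as p70S6 kinase phosphorylation at Thr 389. Compounds were screened at 10 µM, and some up to 30 µM. Activity was reported as % inhibition. LY-294002 served as the reference inhibitor at 30 µM.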

In experiment [3] the target is Serine/threonine-protein kinase mTOR (Homo sapiens) (UniProt P42345). The experiment in a line: Inhibition of mTOR in human H460 cells assessed as p70S6 phosphorylation at Thr 389 upto 30 uM. The experiment is classed as cell-based. Summed up: as §1
Experiment [4] has as its target T1, Hypoxia inducible factors; HIF-1-alpha, HIF-2-alpha (Homo sapiens, UniProt Q16665+Q99814). The experiment in a line: Inhibition of hypoxia-induced HIF1 activation in human U251HRE cells by cell based reporter gene assay. For orientation: A reporter such as luciferase makes a cellular process visible.
The test system of experiment [5] is H460. The experiment in a line: Inhibition of PI3K in human H460 cells assessed as Akt phosphorylation at Ser 473 upto 30 uM. The experiment is classed as cell-based. An outline of the steps:
as §1

Experiment [6] has as its target Serine/threonine-protein kinase mTOR (Homo sapiens) (UniProt P42345). As to the kind of experiment: Inhibition of mTOR in human H460 cells assessed as p70S6 phosphorylation at Thr 389 at 10 uM. The experiment is classed as cell-based. An outline of the steps: as §1
Experiment [7] addresses Hypoxia-inducible factor 1-alpha (Homo sapiens) (UniProt Q16665). As to the kind of experiment: Inhibition of HIF1alpha. An outline of the steps:
(§2)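 HRE-driven cell-based reporter gene assay of HIF-1 activation. Activation was induced by hypoxia (1% O2, 94% N2, 5% CO2) or by DFX. Compounds were tested up to 30 µM and an IC50 was derived. YC-1 served as the reference inhibitor.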

Experiment [8] has the same target. As to the kind of experiment: Inhibition of HIF1-alpha at 30 uM. Summed up:
as §2

The target of experiment [9] is T1, Hypoxia inducible factors; HIF-1-alpha, HIF-2-alpha. The experiment in a line: Inhibition of HIF1 in human U251HRE cells at 10 uM by Western blot. The experiment is classed as cell-based. An outline of the steps:
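U251-HRE-Luc cells were induced with DFX for 6 h in the presence of test compound at 10 µM, alongside untreated and DFX-only controls. HIF-1 was assessed by Western blot.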
For orientation: A western blot detects proteins with antibodies after separation by electrophoresis.

Experiment [10] relates to H460. The experiment in a line: Inhibition of PI3K in human H460 cells assessed as Akt phosphorylation at 3 uM by Western blot.
The subject of experiment [11] is H460. The experiment in a line: Inhibition of PI3K in human H460 cells assessed as Akt phosphorylation at 10 uM by Western blot.
For experiment [12], the target named is Serine/threonine-protein kinase mTOR (Homo sapiens) (UniProt P42345). The experiment in a line: Inhibition of mTOR in human H460 cells assessed as 4E-BP1 phosphorylation at 10 uM by Western blot. The experiment is classed as cell-based. Summed up:
(§3)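 H460 cells were stimulated with 20% FCS in the presence of test compound at 3 or 10 µM, alongside untreated and FCS-only controls. Phosphorylation was assessed by Western blot.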

For experiment [13] the target is unchanged. As to the kind of experiment: Inhibition of mTOR in human H460 cells assessed as 4E-BP1 phosphorylation at 3 uM by Western blot. The experiment is classed as cell-based. An outline of the steps: as §3

Hypoxia-inducible factor 1-alpha (Homo sapiens), sequence (Q16665 whole entry, looked up): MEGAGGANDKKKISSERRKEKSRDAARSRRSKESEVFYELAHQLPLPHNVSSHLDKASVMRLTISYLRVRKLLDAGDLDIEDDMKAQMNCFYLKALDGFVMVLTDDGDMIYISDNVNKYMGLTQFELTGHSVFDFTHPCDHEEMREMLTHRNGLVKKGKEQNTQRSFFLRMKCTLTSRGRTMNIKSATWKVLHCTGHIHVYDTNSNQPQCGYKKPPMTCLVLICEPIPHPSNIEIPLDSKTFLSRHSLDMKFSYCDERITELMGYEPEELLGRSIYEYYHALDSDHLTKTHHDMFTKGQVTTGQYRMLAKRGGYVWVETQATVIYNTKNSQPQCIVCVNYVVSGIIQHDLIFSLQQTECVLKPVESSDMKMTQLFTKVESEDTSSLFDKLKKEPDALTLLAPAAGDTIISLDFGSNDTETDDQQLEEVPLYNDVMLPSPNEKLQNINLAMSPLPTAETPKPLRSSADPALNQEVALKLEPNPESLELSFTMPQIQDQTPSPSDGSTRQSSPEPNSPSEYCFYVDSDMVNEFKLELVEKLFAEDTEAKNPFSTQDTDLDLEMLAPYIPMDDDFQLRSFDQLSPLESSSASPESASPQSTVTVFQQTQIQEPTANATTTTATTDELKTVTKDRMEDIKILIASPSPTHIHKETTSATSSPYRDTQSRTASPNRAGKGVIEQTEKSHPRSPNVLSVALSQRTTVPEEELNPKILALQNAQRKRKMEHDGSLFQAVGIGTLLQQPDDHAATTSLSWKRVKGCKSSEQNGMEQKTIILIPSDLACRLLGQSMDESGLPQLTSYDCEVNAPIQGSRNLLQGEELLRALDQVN
Phosphatidylinositol 4,5-bisphosphate 3-kinase catalytic subunit alpha isoform, sequence (P42336 whole entry, canonical isoform): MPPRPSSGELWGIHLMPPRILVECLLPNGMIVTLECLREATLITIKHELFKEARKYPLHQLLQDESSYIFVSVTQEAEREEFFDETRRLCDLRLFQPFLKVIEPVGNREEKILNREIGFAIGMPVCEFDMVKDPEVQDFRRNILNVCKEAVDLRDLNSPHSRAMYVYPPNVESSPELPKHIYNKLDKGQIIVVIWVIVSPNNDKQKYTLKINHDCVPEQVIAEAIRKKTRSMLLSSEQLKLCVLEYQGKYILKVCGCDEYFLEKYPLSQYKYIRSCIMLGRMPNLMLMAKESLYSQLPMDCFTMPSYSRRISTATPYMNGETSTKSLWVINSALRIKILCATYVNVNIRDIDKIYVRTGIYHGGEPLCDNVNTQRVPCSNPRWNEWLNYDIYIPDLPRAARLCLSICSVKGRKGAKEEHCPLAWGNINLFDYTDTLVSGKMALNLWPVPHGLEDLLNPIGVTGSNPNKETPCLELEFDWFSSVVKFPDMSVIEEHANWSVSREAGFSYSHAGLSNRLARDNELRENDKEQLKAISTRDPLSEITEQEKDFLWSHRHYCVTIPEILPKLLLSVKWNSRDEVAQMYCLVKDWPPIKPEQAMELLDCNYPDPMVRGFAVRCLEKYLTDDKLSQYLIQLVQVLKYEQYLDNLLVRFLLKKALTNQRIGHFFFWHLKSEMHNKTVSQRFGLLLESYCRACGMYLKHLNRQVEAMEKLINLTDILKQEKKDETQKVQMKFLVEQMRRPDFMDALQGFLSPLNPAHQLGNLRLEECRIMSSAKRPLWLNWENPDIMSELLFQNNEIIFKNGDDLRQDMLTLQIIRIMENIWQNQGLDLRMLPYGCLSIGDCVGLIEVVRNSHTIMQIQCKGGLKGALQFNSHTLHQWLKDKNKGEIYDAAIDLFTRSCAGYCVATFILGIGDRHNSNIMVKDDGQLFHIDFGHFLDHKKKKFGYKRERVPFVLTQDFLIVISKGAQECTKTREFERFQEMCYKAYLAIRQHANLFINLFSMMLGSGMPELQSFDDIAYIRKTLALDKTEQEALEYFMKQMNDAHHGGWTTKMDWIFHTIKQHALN

In the case of `COc1cc2nc3occc3c(-n3cnc([N+](=O)[O-])c3)c2cc1OC`, the outcome in [1], in experiment [3] and in experiment [4] was inactive. Besides, the inhibition with H460 [2] worked out at 58%.
For `c1cncc(Oc2c3cc4c(cc3nc3occc23)OCO4)c1`, the outcome (in experiment [1]; in the experiment on H460 [5]; in [4]) was inactive. The inhibition in experiment [6] was 51%.
Turning to `O=[N+]([O-])c1ccc(Oc2c3cc4c(cc3nc3occc23)OCO4)cc1`, the outcome (in experiment [1]; with H460 [5]; in experiment [4]) was inactive. For the same molecule, the inhibition in experiment [6] was 47%.
For `COc1ccc2c(Nc3ccc(C(C)=O)cc3)c3ccoc3nc2c1`, the outcome (in [1]; with H460 [5]; in experiment [4]) was inactive. Also, the inhibition in experiment [6] was found to be 53%.
On to `COc1cc2nc3occc3c(Sc3ccc([N+](=O)[O-])cc3)c2cc1OC`, for which the result (in experiment [1]; in experiment [3]; with H460 [5]; in [4]) was inactive.
For `COc1ccc2c(N3CCN(C(C)=O)CC3)c3ccoc3nc2c1`, the result in experiment [1], in experiment [3] and in [4] was inactive. In addition, the inhibition with H460 [2] was 58%.
`COc1ccc2c(Sc3ccc(Br)cc3)c3ccoc3nc2c1`: the result (in [1]; in [3]; in the experiment with H460 [5]; in experiment [7]; in experiment [4]) was inactive.
For `Fc1ccc(Oc2c3cc4c(cc3nc3occc23)OCO4)cc1`, the result in experiment [1], in experiment [3] and in experiment [4] was inactive. In the experiment on H460 [2], the inhibition is 45%.
Take `COc1ccc2c(OC)c3ccoc3nc2c1`: the result (in experiment [3]; in experiment [8]; with H460 [5]) was inactive.
For `COc1ccc2c(Sc3ccc([N+](=O)[O-])cc3)c3ccoc3nc2c1`, the result (in [9]; with H460 [10]; in the experiment on H460 [11]; in experiment [12]; in experiment [7]; in experiment [13]) was Active. Further, the IC50 is 4 µM in experiment [1] and 3 µM in [4]. Further, the inhibition in the experiment on H460 [2] turned out to be 48%; in [6], 49%.
With `O=[N+]([O-])c1cn(-c2c3cc4c(cc3nc3occc23)OCO4)cn1`, the result in [1], in experiment [3] and in experiment [4] was inactive. The inhibition in the experiment with H460 [2] stood at 57%.
With `COc1ccc2c(Oc3cccnc3)c3ccoc3nc2c1`, the result in experiment [1], in experiment [3] and in experiment [4] was inactive. The inhibition with H460 [2] is 67%.
As to `N#Cc1ccc(Oc2c3cc4c(cc3nc3occc23)OCO4)cc1`, the outcome in experiment [1], in [3] and in [4] was inactive. Moreover, the inhibition in the experiment on H460 [2] came out at 58%.
Regarding `COc1ccc2c([S+]([O-])c3ccc([N+](=O)[O-])cc3)c3ccoc3nc2c1` (centres undefined), the result (in [1]; in experiment [3]; with H460 [5]; in [7]; in experiment [4]) was inactive.
For `O=c1cc(N2CCOCC2)oc2c(-c3ccccc3)cccc12`, the inhibition in [3] came to 45%; in the experiment on H460 [5], 40%.
With `COc1ccc2c(Sc3ccc(C#N)cc3)c3ccoc3nc2c1`, the outcome (in experiment [1]; in experiment [3]; in the experiment with H460 [5]; in experiment [7]; in experiment [4]) was inactive.
Turning to `COc1ccc2c(Sc3ccc(C(=O)O)cc3)c3ccoc3nc2c1`, the outcome (in [1]; in experiment [3]; in the experiment on H460 [5]; in [7]; in experiment [4]) was inactive.
Consider `COc1cc2nc3occc3c(Oc3cccnc3)c2cc1OC`, for which the outcome in experiment [1], in experiment [3] and in experiment [4] was inactive. The inhibition with H460 [2] is 43%.
Regarding `COc1ccc2c(Oc3cccc([N+](=O)[O-])c3)c3ccoc3nc2c1`, the outcome in [1], in [3] and in [4] was inactive. Also, the inhibition in the experiment with H460 [2] came out at 43%.
For the molecule `COc1cc2nc3occc3c(-n3ccnc3)c2cc1OC`, the result in experiment [1], in experiment [3] and in [4] was inactive. Further, the inhibition in the experiment with H460 [2] is 64%.
Regarding `c1cn(-c2c3cc4c(cc3nc3occc23)OCO4)cn1`, the outcome in experiment [1] and in experiment [4] was inactive. The inhibition with H460 [2] came to 40%; in experiment [6], 45%.
In the case of `O=[N+]([O-])c1ccc(Sc2c3cc4c(cc3nc3occc23)OCO4)cc1`, the outcome (in experiment [1]; with H460 [5]; in [4]) was inactive. Further, the inhibition in experiment [6] stood at 44%.
As to `COc1ccc2c(-n3ccnc3)c3ccoc3nc2c1`, the result in [1], in experiment [3] and in [4] was inactive. The inhibition with H460 [2] amounted to 64%.

These data come from ChEMBL document CHEMBL1145575, “Design and synthesis of novel furoquinoline based inhibitors of multiple targets in the PI3K/Akt-mTOR pathway” (Bioorg Med Chem Lett, 2008).
